Compounds with a hit are over-represented: about 3.5% of the library has one in this group of screens.
MrgX1 agonist – agonists of human MrgX1 receptor, primary screen, HEK293 cells, Fluo-4 calcium flux. Mas-related G-protein coupled receptor member X1 (Homo sapiens), Q96LB2. Fluo-4 calcium fluorescence, agonist mode; hits give high values. B-score at 10 µM. actives 0.44% (n = 310,000). AID 588627, 2011;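 active means calcium response B-score plate-corrected fluorescence ratio at least 3 library SD, with starting fluorescence B-score inside 5 SD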
Target sequence (Q96LB2 whole entry, looked up): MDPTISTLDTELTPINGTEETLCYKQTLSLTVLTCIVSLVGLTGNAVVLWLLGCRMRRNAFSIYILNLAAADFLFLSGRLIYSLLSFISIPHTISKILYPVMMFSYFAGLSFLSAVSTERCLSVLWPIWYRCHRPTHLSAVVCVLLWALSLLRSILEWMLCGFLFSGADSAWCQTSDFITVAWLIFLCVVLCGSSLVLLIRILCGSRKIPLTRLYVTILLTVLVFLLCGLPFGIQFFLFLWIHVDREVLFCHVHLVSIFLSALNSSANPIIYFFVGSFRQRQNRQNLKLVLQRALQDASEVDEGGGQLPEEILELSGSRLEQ
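Material: HEK293 cells stably expressing human MrgX1 receptor | Quantity: 15,000 cells per well | Times: Cells plated overnight, dye loaded 0.5 h 37 °C, 0.5 h room temperature | Measured by: Kinetic Fluo-4 NW fluorescence of intracellular calcium | Control set: Positive and negative controls per plate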
RGS4 pot – RGS4 potentiators or activators, primary screen, cell-based, HEK293 M3R inducible RGS4, calcium flux. carbachol calcium flux Fluo4; hits give low values. actives 0.92% (n = 310,000). B-score at 10 µM;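 active means B-score of the integrated calcium signal more than 4 SD below the library mean, with starting fluorescence not abnormally high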;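 further: negative B-score means reduced calcium response which marks RGS4 activation or potentiation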
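Detection: kinetic calcium fluorescence imaging with Fluo4-AM dye, 2 µM / Material: HEK293 cells with stable M3R and inducible RGS4 / Schedule: recording 10 s baseline at 1 Hz, 100 s post-agonist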
RGS4 inh – RGS4 inhibitors, primary screen, cell-based, HEK293 M3R inducible RGS4, calcium flux; Regulator of G-protein signaling 4 (Homo sapiens), P49798; Fluo-4 calcium flux; hits give high values; triggered by carbachol at its EC20; B-score at 10 µM; actives 0.45% (n = 310,000);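 active means B-score, a plate-corrected calcium signal, over three deviations above library mean, with baseline fluorescence within five deviations of library mean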;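 further: RGS4 expression induced by doxycycline in cells with stable M3 receptor; B-score is computed from the integrated fluorescence ratio over baseline after carbachol; higher B-score means a larger calcium signal and so more RGS4 inhibition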
Target sequence (P49798 whole entry, looked up): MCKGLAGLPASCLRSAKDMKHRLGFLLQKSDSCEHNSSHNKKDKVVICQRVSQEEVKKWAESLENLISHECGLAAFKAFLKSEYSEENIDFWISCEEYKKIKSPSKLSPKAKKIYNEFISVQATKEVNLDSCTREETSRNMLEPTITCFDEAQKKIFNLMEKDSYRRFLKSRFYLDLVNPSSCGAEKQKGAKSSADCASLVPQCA
MrgX1 antag – antagonists of human MrgX1 receptor, primary screen, HEK293 cells, Fluo-4 calcium flux. Mas-related G-protein coupled receptor member X1 (Homo sapiens), Q96LB2. BAM8-22 antagonism; hits give low values. B-score at 10 µM. actives 1.3% (n = 310,000). AID 588676, 2011;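 active means calcium-response B-score plate-corrected more than 3 library SD below zero, starting fluorescence within 5 deviations, no agonist response on first addition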;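 further: peak minus trough fluorescence over baseline after final BAM8-22 challenge near maximal dose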
MrgX1 PAM – positive allosteric modulators of MrgX1, primary screen, HEK293 cells, Fluo-4 calcium flux; Mas-related G-protein coupled receptor member X1 (Homo sapiens), Q96LB2; FDSS; hits give high values; B-score at 10 µM; actives 0.63% (n = 310,000);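 active means plate-corrected calcium response at least 3 library SD above typical, normal starting fluorescence, not activating the receptor alone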;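 further: compound read alongside a low EC10 to EC30 dose of BAM8-22 agonist; peak minus trough fluorescence over baseline measured at the second addition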
Active calls of the source: *; i = inactive; / = not tested or not shown.

SMILES	MrgX1 agonist	RGS4 pot	RGS4 inh	MrgX1 antag	MrgX1 PAM
CCCc1cc(N2CCOCC2)n2ncc(-c3ccccc3)c2n1	i	i	i	i	i
COc1cccc(/C=N/NC(=O)CSc2nnc(C)n2-c2ccccc2)c1OC	i	i	i	i	i
CC(C)(C)c1ccc(OCC(=O)NNC(=S)NC(=O)c2ccco2)c(Br)c1	i	-10.4*	i	i	i
O=C(C1CCC(Cn2c(=S)[nH]c3ccccc3c2=O)CC1)N1CCN(c2ccccc2)CC1 (stereo not given)	i	i	5.42*	i	i
S=C(NNc1ccnc2cc(Cl)ccc12)Nc1ccccc1Cl	i	i	i	i	6.67*
CCC/C=C1/CCCOC(C(=O)NCc2ccc(S(C)(=O)=O)cc2)(C(F)(F)F)C1 (stereo not given)	i	i	i	i	i
CC(CN(C)C)CN1c2ccccc2CCc2ccccc21 (stereo not given)	i	i	i	-4.88*	i
Cc1nn(CC(=O)Nc2ccc(C(C)C)cc2)c(C)c1[N+](=O)[O-]	i	i	i	-7.12*	i
COc1ccc(CN(CCNC(=O)CCCCC(=O)NCCN(Cc2ccc(OC)cc2)C(C)C)C(C)C)cc1	i	-9.15*	i	i	i
Cc1c(S(=O)(=O)N2CCN(c3cccc(Cl)c3)CC2)c(=O)n(C)c(=O)n1C	i	i	i	i	i
Cc1ccc(C(=O)Nc2ccccc2[N+](=O)[O-])cc1S(=O)(=O)N1CCOCC1	i	i	i	i	8.03*
O=C(O)CCC(=O)Nc1sc2c(c1C(=O)NCc1ccccc1)CCCC2	i	i	i	i	i
Cc1ccc(S(=O)(=O)c2cn(Cc3ccc(F)cc3)c3cc4c(cc3c2=O)OCO4)cc1	i	i	i	-4.56*	i
CNC[C@H](O)c1cccc(O)c1	i	i	i	i	i
Cc1nn(C(C)C(=O)N2CCc3ccccc32)c(C)c1[N+](=O)[O-] (stereo not given)	i	i	i	i	i
Cc1nn(-c2ccc([N+](=O)[O-])cc2)c2c1C(c1cccc(Br)c1)N1C(=N2)C(=O)Nc2ccccc21 (stereo not given)	i	i	i	-5.83*	i
CCOc1ccc2nc(N3CCC(C(=O)N4CCN(c5ncccn5)CC4)CC3)sc2c1	i	i	i	-8.08*	i
CSc1ccc(CN2CCC(CO)(CCOc3ccccc3)CC2)cc1	i	-6.99*	i	i	i
O=C(c1cc(COc2ccc(F)cc2Cl)on1)N1CC[C@@H]2CCCC[C@H]2C1	i	i	i	i	i
CCOC(=O)C1CCN(Cc2cccc(Oc3ccc(Cl)cc3)c2)CC1	i	i	i	i	i
Cc1ccccc1N(C(=O)CNC(=O)c1ccco1)C(C(=O)NC1CCCC1)c1ccncc1 (stereo not given)	i	i	i	i	i
CCCCn1nnnc1SCC(=O)NNC(=O)C1CCCCC1	i	i	i	-5.13*	i
COc1ccc(CNC[C@@H](CCCCN(C)Cc2ccc(OC)cc2)N2C[C@H](c3ccccc3)N(CCc3ccc(Cl)c(Cl)c3)C(=O)C2=O)cc1	i	-8.17*	i	i	i
Cc1ccc(S(=O)(=O)N(C)C)cc1NC(=O)CSc1nc2ccccc2c(=O)n1CC1CCCO1 (stereo not given)	i	i	i	i	i
COc1ccccc1C(=O)NC(=O)COC(=O)c1ncc(Cl)c(Cl)c1Cl	i	i	i	i	i
SMILES	MrgX1 agonist	RGS4 pot	RGS4 inh	MrgX1 antag	MrgX1 PAM
NS(=O)(=O)c1ccc(Oc2ccc(S(N)(=O)=O)cc2)cc1	i	i	i	i	i
COc1cc(OC)c(C2N(C)c3ccccc3N2C)cc1OC	i	i	i	i	i
Cc1coc2cc3oc(=O)c(Cc4ccccc4)c(C)c3cc12	i	i	i	i	i
CCOC(=O)N1CCN(CCC(=O)Nc2cccc(Cl)c2C)CC1	i	i	i	i	i
CS(=O)(=O)Nc1cccc(C2=NN(S(C)(=O)=O)C(c3ccc4c(c3)OCO4)C2)c1 (stereo not given)	i	i	i	-7.64*	i
Cc1ccccc1NC(=O)c1ccc2c(O)c(S(=O)(=O)c3ccccc3)c(=O)[nH]c2c1	i	i	i	i	i
COc1ccc(NC(=O)C2(S(=O)(=O)c3ccc(C)cc3)CC2)cc1OC	i	i	i	i	i
Cc1ccccc1NC(=O)CSc1nnc2ccc(-c3cccnc3)nn12	i	i	i	i	i
Cc1ccc(S(=O)(=O)CC(=O)Nc2nc(-c3ccccc3)cs2)cc1	i	i	i	i	i
Cc1ccc(N=C(NOCc2ccc(Cl)cc2Cl)c2nonc2N)c(C)c1	i	-7.58*	i	i	i
COc1ccc(CCNC(=O)COC(=O)/C=C/c2ccc(OC)c(OC)c2)cc1	i	i	i	-4.52*	i
NC(=O)C1CCN(c2ccc3c(c2)S(=O)(=O)c2ccccc2C3=O)CC1	i	i	i	i	i
CCN(CC)S(=O)(=O)c1cccc(C(=O)/C=C2/N(C)c3ccccc3C2(C)C)c1	i	-6.97*	i	i	i
COc1ccc(CN2C(=O)C(=O)N(CC(N)=O)C2=O)cc1	i	i	i	i	i
COc1ccc(C2=NOC(C(=O)NCCCN3CCOCC3)C2)cc1 (stereo not given)	i	i	i	-5.13*	i
CC(=O)N(C)c1ccc(NC(=O)Nc2ccc(C)c(C)c2)cc1	i	-7.38*	i	i	i
CCOC(=O)c1c(N2C(=O)Nc3ccccc3N2O)sc2c1CCCCC2	34.6*	i	i	i	i
COC(=O)CC1=C(C(=O)OC)C(c2cccc(OCC(N)=O)c2)C(C#N)=C(N)O1 (stereo not given)	34*	i	i	i	i
OC1(CC#CCN2CCCCC2)c2ccccc2-c2ccccc21	i	i	i	i	i
C/C(Cl)=C/Cn1c(N2CCCC2)nc2c1c(=O)[nH]c(=O)n2C	i	i	i	i	i
COc1cc(/C=N/NC(=O)c2ccc(N)cc2)ccc1OC(=O)c1cccc(C)c1	i	-8.52*	i	-5.57*	i
Cc1nn(-c2ccccc2)c2c1C(c1ccc([N+](=O)[O-])cc1)N1C(=N2)C(=O)Nc2ccccc21 (stereo not given)	i	-9.03*	i	i	i
CC1CCCCN1CCNC(=O)c1ccc2c(c1)N(Cc1cccc(Cl)c1)C(=O)c1ccccc1S2=O (stereo not given)	i	-8.25*	i	i	i
Cn1ccnc1C1CCCCN1C(=O)c1cc(COc2ccc(F)cc2Cl)on1 (stereo not given)	i	-7.44*	i	i	i
Cc1ccc(-c2nc3ccc(Cl)cc3c(=O)n2O)cc1	36.9*	i	i	i	i
Cc1cc(C)cc(NC(=O)C2CCN(S(=O)(=O)c3ccc4c(c3)NC(=O)C(C)S4)CC2)c1 (stereo not given)	i	i	i	i	i
